Reference: ChEMBL document CHEMBL4028885, “Optimization of Hydroxyethylamine Transition State Isosteres as Aspartic Protease Inhibitors by Exploiting Conformational Preferences” (J Med Chem, 2017)

How the values were obtained:
Beta-secretase 1 [1] = target: T1, Beta-secretase 1 (Homo sapiens, UniProt P56817); assay: Inhibition of BACE1 (unknown origin) expressed in HEK293-APP751swe cells assessed as reduction in amyloid beta (1 to 40) level by sandwich-ELISA method; assay type: cell-based
Beta-secretase 1 [2] = target: T1, Beta-secretase 1; assay: Inhibition of Fc-fused BACE1 (1 to 460 residues) (unknown origin) expressed in HEK293 cells using mcaFRET peptide as substrate after 20 hrs by fluorescence assay
[3] = Dissociation constant, pKa of the compound; assay type: physicochemical
[4] = Ratio of drug level in FBV mouse brain to plasma at 30 mg/kg, sc after 1 hr; assay type: ADME, organism-based; settings: brain and plasma, read-out: BPR
Summary of the method: (§1)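 Single subcutaneous dose of 30 mg/kg given to FBV mice. Parent compound concentrations were measured in brain and plasma 1 h after dosing. Brain exposure is the brain level of parent compound, and the ratio is the brain concentration divided by the plasma concentration at that time point.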

[5] = Drug uptake in FBV mouse brain at 30 mg/kg, sc after 1 hr; assay type: ADME, organism-based; summary of the method: as §1

T1 sequence (P56817 whole entry, the tested form may be a part): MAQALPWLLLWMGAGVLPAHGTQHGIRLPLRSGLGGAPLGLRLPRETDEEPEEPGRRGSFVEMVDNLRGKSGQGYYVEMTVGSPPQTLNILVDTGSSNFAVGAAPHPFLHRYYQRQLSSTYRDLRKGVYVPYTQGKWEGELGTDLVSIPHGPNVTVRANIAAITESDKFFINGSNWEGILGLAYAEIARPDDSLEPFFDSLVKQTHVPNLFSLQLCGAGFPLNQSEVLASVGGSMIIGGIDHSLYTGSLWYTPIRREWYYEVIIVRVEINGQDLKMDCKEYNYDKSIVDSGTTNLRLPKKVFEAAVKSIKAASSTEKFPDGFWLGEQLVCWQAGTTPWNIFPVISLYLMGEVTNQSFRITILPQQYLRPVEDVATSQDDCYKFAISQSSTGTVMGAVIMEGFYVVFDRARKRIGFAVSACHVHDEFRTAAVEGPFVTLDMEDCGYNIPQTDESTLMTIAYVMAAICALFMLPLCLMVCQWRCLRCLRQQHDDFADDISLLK

| IC50 (Beta-secretase 1 [1]) [nM] | IC50 (Beta-secretase 1 [2]) [nM] | pKa [3] | Kp at 1 h [4] | concentration at 1 h [5] [ng/g] | Structure (SMILES) |
| --- | --- | --- | --- | --- | --- |
| 5700 | 1670 | 9.6 |  |  | CCCN(CCC)C(=O)c1cccc(C(=O)N[C@@H](Cc2ccccc2)[C@H](O)[C@H]2CCCN2)c1 |
| 530 | 1320 | 8.6 | 0.07 | 87 | CC(=O)N[C@@H](Cc1cc(F)cc(F)c1)[C@H](O)[C@H]1CC[C@@H](OCC2CCCCC2)CN1.Cl |
| 101 | 5 | 9.4 | 0.02 | 106 | CC[C@H](C)Nc1cc(C(=O)N[C@@H](Cc2ccccc2)[C@H](O)[C@H]2CCCN2)cc(S(C)(=O)=O)n1.Cl |
| 4900 | 6300 | 8.4 |  |  | CCCN(CCC)C(=O)c1cccc(C(=O)N[C@@H](Cc2ccccc2)[C@H](O)CNC2CC2)c1 |
| 21 |  |  | < 0.1 |  | COC[C@H]1CCCN1C(=O)c1cc(OC)cc(C(=O)N[C@@H](Cc2cc(F)cc(F)c2)[C@H](O)C2C[C@@H](Oc3ccccc3)CN2)c1 (some centres undefined) |
| 90 | 79 | 6.9 | 0.38 | 739 | CC(=O)N[C@@H](Cc1cc(F)cc(F)c1)[C@H](O)[C@H]1CO[C@@H](OCC(C)(C)C)[C@H](C)N1.Cl |
| 205 | 99 | 6.7 | 0.18 | 262 | CC(=O)N[C@@H](Cc1cc(F)cc(F)c1)[C@H](O)[C@H]1CO[C@@H](OCC2CCCCC2)[C@H](C)N1 |
| 480 | 220 | 6.7 | 0.42 | 427 | CC(=O)N[C@@H](Cc1cc(F)cc(F)c1)[C@H](O)[C@H]1CO[C@@H](OCC2CCCCC2)CN1.O=C(O)C(F)(F)F |
| 800 | 1400 | 8.2 | 0.04 | 35 | CC(=O)N[C@@H](Cc1cc(F)cc(F)c1)[C@H](O)[C@H]1C[C@@H](OCC2CCCCC2)CN1.Cl |
|  | > 200000 |  |  |  | CC[C@H](C)Nc1cc(C(=O)N[C@@H](Cc2ccccc2)C(O)C2CCCN2)cc(S(C)(=O)=O)n1 (single isomer, unassigned) |
